92 molecules from PubChem BioAssay AID822 (SRMLSC, 2007) can be followed below.

Molecules are shown by their SMILES. Calls of active or inactive are those of the source.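 How the source made its calls: active means half-maximal effective dose for blocking growth of human endothelial cells at most 100 µM; inactive means the rest.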

This assay deals with HUVEC proliferation, viability ATP luminescence. The assay can be described thus: growth suppression of umbilical vein endothelial cells – cell-based, HUVEC, ATP luminescence, dose response (AID 822).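 Further: cells exposed to compound for 72 h before the ATP read.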 The method, boiled down: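 Material: HUVEC. Input: 1250 cells per well. Medium: endothelial basal medium (EBM) with 2% fetal bovine serum, collagen-coated wells. Compound: 0.039–20 µM, 0.2% DMSO. Times: compound treatment 72 h, 37 °C. Technique: CellTiter-Glo ATP luminescence. Read-out basis: % viability and fitted EC50. Format: collagen-coated multiwell plates.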
As for `Oc1ccccc1-c1nnc(SCCN2CCOCC2)n1Cc1ccccc1`, the EC50 was 13.6 µM. Under `COC(=O)COc1ccc(S(=O)(=O)NCCC2=CCCCC2)cc1Cl` stands 9.76 µM; under `COc1cccc(-c2nnc(Nc3nc4c(F)cccc4s3)o2)c1`, 8.57 µM; under `Cc1cc(C)c2oc(-c3cccc(NC(=O)c4ccc(F)cc4)c3)nc2c1`, 19.3 µM. For `Cc1cccc(-c2nnc(NC(=O)c3ccc(Cl)cc3)o2)c1`, the EC50 was 2.78 µM.

Turning to `COC(=O)C1=C(O)/C(=C\c2ccc(CNC(=O)C(=O)Nc3ccc(C)c(C)c3)o2)N=C1C`, the EC50 was 13.3 µM.

With `CCOC(=O)C(C(C)=O)c1c(Br)c(O)c(O)c2c(C(=O)c3ccc(C)cc3)coc12` (configuration not stated), the EC50 was 7.17 µM. With `CN(C)c1ccc(-c2nn3c(-c4ccc(Cl)cc4Cl)nnc3s2)cc1`, the half-maximal effective concentration (EC50) is 14.8 µM. Next, `CCC(=O)OCCNc1cc(Sc2nc3ccccc3s2)c2nonc2c1[N+](=O)[O-]`: 14.5 µM.

`O=C(OCC(=O)N1CCN(C(=O)c2ccco2)CC1)c1cc(-c2ccc(Cl)c(Cl)c2Cl)nc2ccccc12`: the EC50 was 4.16 µM. For the molecule `CCc1ccc(NC(=O)CCc2nc3cccnc3n2Cc2ccc(OC)cc2)cc1`, the concentration for a half-maximal effect (EC50) was 13.3 µM.

`Cc1cc(S(=O)(=O)N2CCN(Cc3ccc4c(c3)OCO4)CC2)cc(C)c1N1CCCC1=O`: the EC50 is 18.3 µM. Turning to `COc1ccc(Cl)cc1N1CCN(CCNC(=O)Nc2ccccc2C)CC1`, the EC50 is 5.83 µM. Turning to `O/N=C1\CC/C(=N\O)c2nn(-c3ccccc3Cl)nc21`, the EC50 is > 10 µM (inactive). For `COc1cc(N=c2ssnc2Cl)cc(OC)c1OC`, the EC50 was 13.4 µM. With `CCCc1cc(C(=O)Cc2ccc(F)cc2)c(O)cc1O`, the EC50 was 10 µM. On to `O=c1[nH]c(Nc2nc3ccccc3o2)nc2c1CCCC2`, for which the 50% effective concentration (EC50) was 17.3 µM. `Cn1c(=O)n(C)c2cc(NC(=O)CCl)ccc21`: the EC50 is 12.2 µM. Regarding `NS(=O)(=O)c1ccc(N=Cc2c(O)n(C3CCCCC3)c(=O)n(C3CCCCC3)c2=O)cc1`, the EC50 is 5 µM. For `COc1cc(OC)cc(C(=O)Nc2ccc(-c3nc4ccccc4o3)cc2)c1`, the EC50 is 6.75 µM. Under `Cc1coc2c(O)cc3c(c12)OC1(N2CCCCC2)C(=O)NCCCC31` (configuration not stated) stands 7.41 µM; under `Cc1ccc2[nH]c3c(N4CCN(Cc5ccccc5)CC4)ncnc3c2c1`, 8.08 µM.

Consider `CCOC(=O)c1cccc2c1-c1ccccc1/C2=N/O`, for which the EC50 is 1.31 µM. In the case of `CCC1(C)Cc2c(sc3[nH]c(=S)n(Cc4ccccc4)c(=O)c23)CO1` (configuration not stated), the EC50 is 3.07 µM. With `Cc1c(CCOC(=O)C2C3CC4CC(C3)CC2C4)sc[n+]1CC(=O)c1ccc(Br)cc1` (configuration not stated), the EC50 was 11.4 µM. For the molecule `Cc1cccc(CS(=O)(=O)c2nnc([C@H](Cc3ccccc3)NC(=O)OC(C)(C)C)o2)c1`, the concentration for a half-maximal effect (EC50) is 9.97 µM. As for `N#Cc1nc(-c2ccc(OCc3ccccc3)cc2)oc1NCCCn1ccnc1`, the concentration giving a half-maximal response (EC50) was 5.83 µM. Regarding `CCOc1ccccc1-n1c(CN2CCN(C(=O)c3ccco3)CC2)nc2ccccc2c1=O`, the EC50 was 12.3 µM. Consider `CCCCN(Cc1ccco1)C(=O)c1cc2c(=O)[nH]c3ccc(C)cc3c2s1`, for which the EC50 was 4.57 µM. Next, `CC1=CC(C)(C)Nc2ccc(OC(=O)c3cccnc3)cc21`: 12.3 µM. Next, `O=c1[nH]c2ccccc2n1C1CCN(CCCC(c2ccc(F)cc2)c2ccc(F)cc2)CC1`: 2.71 µM; `FC(F)C(F)(F)C(F)(F)C(F)(F)c1cc(-c2ccccc2)n[nH]1`: 8.28 µM; `CCOc1ccc(-c2n[nH]c(C)c2Oc2ccc(OC)cc2)c(O)c1`: 12.4 µM. Under `CCCOC(=O)c1ccc(Oc2cn[nH]c2-c2ccc(OCC)cc2O)cc1` stands 9.51 µM. Consider `CCOC(=O)N1CCc2c(sc(NC(=O)c3ccc(S(=O)(=O)N4CCCC4)cc3)c2C#N)C1`, for which the concentration for a half-maximal effect (EC50) is 17.5 µM.

Take `CCN(CC)CCn1c(=N)n(CCOc2ccccc2)c2ccccc21`: the EC50 is 14.2 µM.

With `O=C(Nc1ccc2nn(-c3ccccc3)nc2c1)c1ccc2c(c1)OCO2`, the 50% effective concentration (EC50) was 20.8 µM. Next, `N#Cc1c(NCCN)nc(NCc2ccccc2)c2c1CCN(Cc1ccccc1)C2`: 13.3 µM; `COc1ccc(-c2ccc(C#N)c(SCC(=O)Nc3sc4c(c3C#N)CCC4)n2)cc1OC`: 4.67 µM. Take `O=C(Nc1ccc(Cl)c(Cl)c1)C1=Cc2ccccc2OC1`: the concentration giving a half-maximal response (EC50) is 7.93 µM. Under `Cc1ccc2[nH]c3c(N4CCN(Cc5ccc6c(c5)OCO6)CC4)ncnc3c2c1` stands 9.97 µM; under `COc1ccc(-n2nc(C(=O)NCc3ccco3)c3c4ccccc4n(C)c3c2=O)cc1Cl`, 19.7 µM; under `CCC(C)[C@@H](NC(=O)OC(C)(C)C)c1nnc(S(=O)(=O)Cc2cccc(C)c2)o1` (some centres not stated), 19.3 µM. For the molecule `Cc1cc(/C=N/n2cnnc2)c(C)n1-c1ccccc1`, the EC50 is 19.8 µM. Under `C=CCn1c(SCC(=O)c2c(N)n(CCC)c(=O)n(C)c2=O)nc2sc(CC)cc2c1=O` stands 14.9 µM. In the case of `N=c1c2c(-c3ccccc3)c(-c3ccccc3)oc2ncn1CCCN1CCOCC1`, the EC50 was 13.6 µM. As for `CCOc1cc(/C=C\c2[nH]c(=O)[nH]c(=O)c2[N+](=O)[O-])ccc1OC(C)CC` (configuration not stated), the EC50 was 4.12 µM. Under `CC[n+]1cc(-c2ccccc2)nc(N2CCOCC2)n1` stands 9.86 µM. Next, `Cc1ccc(S(=O)(=O)c2c(C)nn(C(C)(C)C)c2OC(=O)c2cccs2)cc1`: 8.95 µM.

As to `Cc1cc(/C=N/n2cnnc2)c(C)n1-c1ccc(OCc2ccc(Cl)cc2Cl)cc1`, the EC50 was 4.39 µM.

For `O=C(Cn1c(=O)n(CCCC(=O)NC2CCCC2)c(=O)c2ccccc21)NCCC1=CCCCC1`, the EC50 is 18.1 µM.

Consider `COc1ccccc1N1C(=O)N(C(C)=O)C2C1Nc1ccccc1N2C` (configuration not stated), for which the concentration for a half-maximal effect (EC50) is 6.17 µM. Under `O=C(Nc1cccc(-c2nc3ncccc3o2)c1)c1cc2ccccc2o1` stands 14.1 µM.

For the molecule `CC(C)(C)OC(=O)N[C@@H](Cc1ccccc1)c1nnc(S(=O)(=O)Cc2cccc(F)c2)o1`, the EC50 is 14.3 µM. Next, `Cc1ccccc1CS(=O)(=O)c1nnc([C@H](CC(C)C)NC(=O)OC(C)(C)C)o1`: 12 µM. Take `COc1ccc2[nH]c(=O)c(CN(C3CCCCC3)C(c3nnnn3Cc3ccco3)C(C)C)cc2c1` (configuration not stated): the EC50 was 8.72 µM. Under `COC(=O)Nc1ccc(S(=O)(=O)N2c3ccccc3CCC2C)cc1` (configuration not stated) stands 9.54 µM. Consider `CCOC(=O)/C=C/S(=O)(=O)c1ccc(NC(C)=O)cc1`, for which the concentration giving a half-maximal response (EC50) was 15.8 µM.

Regarding `N#CC(c1ccccc1)c1ccc2c(C(F)(F)F)cc(C(F)(F)F)nc2n1` (configuration not stated), the EC50 was 16.7 µM. Next, `COc1cc2nc(NCCCN3CCN(C)CC3)n3nc(-c4ccccc4)nc3c2cc1OC`: 10.5 µM; `COc1ccccc1C1CC(c2c(-c3ccccc3)c3cc(Cl)ccc3[nH]c2=O)=NN1S(C)(=O)=O` (configuration not stated): 8.65 µM.

For `COCCCn1[nH]c2c3c(ccc2c1=O)C(=O)c1ccccc1C3=O`, the 50% effective concentration (EC50) was 4.66 µM. On to `Cc1cccc2c1N(CCCOc1ccc(C(C)(C)C)cc1)C(=O)C2=O`, for which the concentration for a half-maximal effect (EC50) was 9.1 µM. Next, `CCCCc1nc2sc3c(SCC(=O)NCc4ccco4)ncnc3c2c2c1CCC2`: 13.4 µM. Next, `C=C(C)COc1ccc(-c2n[nH]c(C)c2Oc2ccccc2OC)c(O)c1`: 10.9 µM; `Cn1c(=O)c2c(nc(Oc3ccc4c(c3)OCO4)n2Cc2ccc(Cl)cc2)n(C)c1=O`: 5.33 µM; `O=C(Nc1ccccc1)c1cccc(-c2nnc(-c3ccccc3)o2)c1`: 10.6 µM. As for `CC1(c2ccccc2)CC(C)(C)N2C(=O)C3(C(C#N)=C(N)Oc4cc(O)ccc43)c3cccc1c32` (configuration not stated), the EC50 is 6.69 µM. Regarding `O=C(Nc1ccc(OC(F)F)c(Cl)c1)Nc1ccc2c(c1)OCO2`, the half-maximal effective concentration (EC50) was 14.8 µM. Under `COc1cc(-c2nnc(COc3ccc4cc(Br)ccc4c3)o2)cc(OC)c1OC` stands 12.1 µM.

Consider `O=S1(=O)C=C(Sc2nnc(-c3ccccc3)o2)c2ccccc21`, for which the 50% effective concentration (EC50) is 4.25 µM. Next, `O=C(Nc1nnc(-c2ccc3c(c2)OCCO3)o1)c1ccc(Cc2ccccc2)cc1`: 4.76 µM.

For the molecule `CCCSc1nc2c(cnn2-c2ccc(C)cc2)c(=O)[nH]1`, the EC50 was 5.19 µM.

For `Cc1ccccc1-n1ncc2c([N+](=O)[O-])cc([N+](=O)[O-])cc21`, the concentration for a half-maximal effect (EC50) is 9.29 µM.

`Cn1c2ccccc2c(=O)c2c(=O)n(C3CCCCC3)c(-c3cccs3)nc21`: the EC50 was 8.3 µM. Regarding `Cc1cccc(-c2nc(CN3CCCC(C(=O)NC4CCC(C)CC4)C3)c(C)o2)c1` (configuration not stated), the EC50 is 11.6 µM. Next, `CN1CCN(Cc2cc(COCc3ccccc3)c3cccnc3c2O)CC1`: 6.08 µM; `Fc1ccc2c(Cl)c(-c3nnc(-c4cccs4)o3)sc2c1`: 8.06 µM.

In the case of `COc1ccccc1N1CCN(CC(=O)c2c(C)[nH]c3cc(C)ccc23)CC1`, the EC50 is 10.2 µM. With `Cc1ccccc1N1C(=O)CC(Sc2nnc(-c3ccccc3)o2)C1=O` (configuration not stated), the half-maximal effective concentration (EC50) is 15.2 µM. In the case of `CC1(C)Nc2ccc(O)cc2-c2c1ssc2=S`, the EC50 is 4.58 µM. Under `Cc1ccc(C)c(N2CCN(CCCNC(=O)Cn3cc4c(n3)CCC(C)C4)CC2)c1` (configuration not stated) stands 9.5 µM. Under `COc1ccc(S(=O)(=O)Nc2ccc(O)c3ccccc23)cc1` stands 2.45 µM; under `O=C(C#Cc1cccc([N+](=O)[O-])c1)c1ccccc1`, 20.3 µM; under `O=C(CCN1CCN(Cc2ccccc2)CC1)Nc1ccc(OCc2ccccc2)cc1`, 14.1 µM. For the molecule `N=c1c2c(-c3ccccc3)c(-c3ccccc3)n(Cc3ccco3)c2ncn1Cc1ccco1`, the concentration giving a half-maximal response (EC50) is 1.82 µM.

On to `CCCOC(=O)c1ccc(Oc2cn[nH]c2-c2ccc(OC)cc2O)cc1`, for which the EC50 is 12.3 µM. Under `C=CCOC(=O)C1=C(C)NC(SCC(=O)Nc2ccc(C)c(Cl)c2)=C(C#N)C1c1ccco1` (configuration not stated) stands 20.1 µM; under `CC(C)C1Cc2c(sc3[nH]c(=S)n(Cc4ccccc4)c(=O)c23)CO1` (configuration not stated), 3.05 µM; under `CC(Nc1nc(N2CCCC2)nc2ccccc12)c1ccccc1` (configuration not stated), 5.19 µM. Take `CC1CC(C)CN(S(=O)(=O)c2ccc(C(=O)Nc3nnc(-c4cccs4)o3)cc2)C1` (configuration not stated): the EC50 is 3.04 µM. For the molecule `COc1ccccc1NC(=O)CC1C(=O)NCCN1C(=O)Nc1ccc(Cl)c(Cl)c1` (configuration not stated), the EC50 is 10.8 µM.

A word on the EC50: it is the concentration giving half of the maximal effect.
